The first test deals with MT4. Put plainly: Selectivity index calculated as the ratio between CC50 and EC50. The test is classed as functional.
Conditions: not given
Put shortly:
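Ratio CC50/EC50, both from MTT-read 4-day MT-4 assays (mock-infected and HIV-1 IIIB-infected, 100 CCID50) run in parallel.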
For `CCC(C)Sc1nc(O)cc(Cc2cccc(C)c2)n1` (stereo not given), the SI is on record as above 578.

`Cc1c(O)nc(SC2CCCC2)nc1Cc1ccccc1`: the SI is on record as above 555.

`Oc1cc(Cc2ccccc2)nc(SC2CCCC2)n1`: the SI is recorded as 86.

In the case of `Cc1cccc(Cc2nc(SC3CCCCC3)nc(O)c2C)c1`, the SI was above 506.

As for `CCC(C)SC1=N/C(=C/c2ccccc2)C(C)(C)C(=O)N1` (stereo not given), the SI is 4.8.

Regarding `Cc1c(O)nc(SCC(C)C)nc1Cc1ccccc1`, the SI is recorded as 162.

For the compound `CCC(C)Sc1nc(O)c(C)c(Cc2cccc(C)c2)n1` (stereo not given), the SI is 100.

`C=CCSc1nc(O)cc(Cc2cccc(C)c2)n1`: the SI is 52.

`Cc1cccc(Cc2nc(SC3CCCC3)nc(O)c2C)c1`: the SI is on record as above 530.

Consider `Cc1cccc(Cc2cc(O)nc(SCC(C)C)n2)c1`, for which the SI is recorded as 49.

As to `Cc1ccnc2c1NC(=O)c1cccnc1N2C1CC1` [NEVIRAPINE], the SI was above 1250.

For the compound `Cc1cn([C@H]2C[C@H](N=[N+]=[N-])[C@@H](CO)O2)c(=O)[nH]c1=O` [ZIDOVUDINE], the SI was above 2000.

The next test has as its target Human immunodeficiency virus type 1 reverse transcriptase (Human immunodeficiency virus 1, UniProt Q72547). The test can be described thus: Dose required to inhibit HIV-1 recombinant reverse transcriptase (rRT) activity by 50%. The test is classed as functional.
Conditions: not given
Put shortly: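 Highly purified recombinant HIV-1 RT, assayed for RNA-dependent DNA polymerase activity. Template-primer: poly(rC)-oligo(dG)12–18 at 0.5 OD260 units/mL, with [3H]dGTP (1 Ci/mmol). Incubated 20 min at 37 °C; acid-insoluble radioactivity counted on glass fiber filters. Value is the dose giving 50% inhibition; means of three experiments.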
What is called IC50 is the concentration needed to halve the response being measured. As for `Cc1cccc(Cc2nc(S)nc(O)c2C)c1`, the IC50 was above 10 µM.

On to `Cc1cccc(Cc2cc(O)nc(S)n2)c1`, for which the IC50 was above 10 µM.

`CCC(C)Sc1nc(O)cc(Cc2cccc(C)c2)n1` (stereo not given): the IC50 came out at 1.2 µM.

Consider `Cc1c(O)nc(SC2CCCC2)nc1Cc1ccccc1`, for which the IC50 was 3.4 µM.

Regarding `Oc1cc(Cc2ccccc2)nc(SC2CCCCC2)n1`, the IC50 is 3 µM.

For the compound `Oc1cc(Cc2ccccc2)nc(SC2CCCC2)n1`, the half-maximal inhibitory concentration (IC50) came to 2.8 µM.

For the compound `Cc1cccc(Cc2nc(SC3CCCCC3)nc(O)c2C)c1`, the IC50 turned out to be 1.3 µM.

In the case of `CCC(C)SC1=N/C(=C/c2ccccc2)C(C)(C)C(=O)N1` (stereo not given), the IC50 amounted to 4.3 µM.

In the case of `Cc1c(O)nc(SCC(C)C)nc1Cc1ccccc1`, the IC50 is 2.2 µM.

`CCC(C)Sc1nc(O)c(C)c(Cc2cccc(C)c2)n1` (stereo not given): the IC50 is 2.7 µM.

Regarding `Cc1cccc(Cc2nc(SC3CCCC3)nc(O)c2C)c1`, the IC50 is 3.4 µM.

For the compound `Cc1cccc(Cc2cc(O)nc(SCC(C)C)n2)c1`, the IC50 is 8.4 µM.

With `Cc1c(O)nc(S)nc1Cc1ccccc1`, the half-inhibitory concentration (IC50) is above 10 µM.

Another test concerns MT4. The test can be described thus: Compound dose required to reduce the viability of mock-infected cells by 50%. The test is classed as functional. To be noted: Homo sapiens. Put shortly: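 Mock-infected MT-4 cells (1 × 10^4/well) exposed to serial compound concentrations, run in parallel with the antiviral assay, 4 days at 37 °C. Viability read by MTT; CC50 is the dose reducing viability by 50%. Means of three separate experiments.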
What is called CC50 is the concentration that lowers cell viability or growth by half. As to `Cc1cccc(Cc2cc(O)nc(S)n2)c1`, the midpoint of cytotoxicity, the CC50, lay at 258 µM.

The subject of a further test is MT4. Put plainly: Dose required to achieve 50% protection of MT-4 cells from HIV-1 induced cytopathogenicity. To be noted: Homo sapiens. The test is classed as functional, cell-based. (Protection from cytopathic effect is a common read-out in antiviral testing.)
Broadly, the EC50 is the concentration giving half of the maximal effect. Take `CCC(C)SC1=N/C(=C/c2cccc(C)c2)C(C)(C)C(=O)N1` (stereo not given): the EC50 is above 25000 nM.

For `Cc1cccc(Cc2nc(S)nc(O)c2C)c1`, the EC50 is above 102000 nM.

Consider `Cc1cccc(/C=C2/N=C(SC3CCCC3)NC(=O)C2(C)C)c1`, for which the EC50 is above 304000 nM.

`CSC1=N/C(=C/c2cccc(C)c2)C(C)(C)C(=O)N1` gave an EC50 above 5200 nM.

Compound `Cc1cccc(/C=C2/NC(=S)NC(=O)C2(C)C)c1` yielded an EC50 above 165000 nM.

For `CCC(C)Sc1nc(O)cc(Cc2cccc(C)c2)n1` (stereo not given), the response was half-maximal at 600 nM (EC50).

Compound `Cc1c(O)nc(SC2CCCC2)nc1Cc1ccccc1` yielded an EC50 of 600 nM. That is a sub-micromolar value.

`Oc1cc(Cc2ccccc2)nc(SC2CCCCC2)n1` registered an EC50 of 800 nM.

As for `Oc1cc(Cc2ccccc2)nc(SC2CCCC2)n1`, the EC50 came to 1700 nM.

In turn, `Cc1cccc(Cc2nc(SC3CCCCC3)nc(O)c2C)c1` showed a concentration for a half-maximal effect (EC50) of 600 nM.

The compound `Cc1cccc(/C=C2/N=C(SC3CCCCC3)NC(=O)C2(C)C)c1` displayed an EC50 above 292000 nM.

Compound `CCC(C)SC1=N/C(=C/c2ccccc2)C(C)(C)C(=O)N1` (stereo not given) had an EC50 of 3300 nM.

On to `Cc1cccc(/C=C2/N=C(SC(C)C)NC(=O)C2(C)C)c1`, for which the half-maximal effective concentration (EC50) was above 69000 nM.

In turn, `Cc1c(O)nc(SCC(C)C)nc1Cc1ccccc1` showed an EC50 of 800 nM.

Take `CC1(C)C(=O)NC(=S)N/C1=C/c1ccccc1`: the EC50 was above 406000 nM.

Compound `CCC(C)Sc1nc(O)c(C)c(Cc2cccc(C)c2)n1` (stereo not given) had an EC50 of 1000 nM. That is a single-digit micromolar value.

In turn, `C=CCSc1nc(O)cc(Cc2cccc(C)c2)n1` registered an EC50 of 3600 nM.

Compound `Cc1cccc(Cc2nc(SC3CCCC3)nc(O)c2C)c1` returned an EC50 of 600 nM. Against the preceding compound, the EC50 is about 6-fold lower.

With `Cc1cccc(Cc2cc(O)nc(SCC(C)C)n2)c1`, the midpoint of the response, the EC50, lay at 3300 nM. This EC50 is about 5.5-fold higher than that of the compound before.

Compound `Cc1c(O)nc(S)nc1Cc1ccccc1` came in with an EC50 above 108000 nM.

For `Cc1ccnc2c1NC(=O)c1cccnc1N2C1CC1` [NEVIRAPINE], the EC50 was found to be 300 nM.

Another test deals with MT4. The test can be described thus: Compound dose required to reduce the viability of mock-infected cells by 50%. The test is classed as functional. To be noted: Homo sapiens.
On to `CCC(C)SC1=N/C(=C/c2cccc(C)c2)C(C)(C)C(=O)N1` (stereo not given), for which the midpoint of cytotoxicity, the CC50, lay at 25 µM.

In turn, `Cc1cccc(Cc2nc(S)nc(O)c2C)c1` returned a CC50 of 284 µM.

For `Cc1cccc(/C=C2/N=C(SC3CCCC3)NC(=O)C2(C)C)c1`, the CC50 was above 304 µM.

The compound `CSC1=N/C(=C/c2cccc(C)c2)C(C)(C)C(=O)N1` returned a CC50 of 5.2 µM. This counts as single-digit micromolar.

Turning to `Cc1cccc(/C=C2/NC(=S)NC(=O)C2(C)C)c1`, the CC50 was 165 µM.

Turning to `CCC(C)Sc1nc(O)cc(Cc2cccc(C)c2)n1` (stereo not given), the CC50 is above 347 µM.

`Cc1c(O)nc(SC2CCCC2)nc1Cc1ccccc1` came in with a CC50 above 333 µM.

Compound `Oc1cc(Cc2ccccc2)nc(SC2CCCCC2)n1` gave a CC50 above 330 µM.

Compound `Oc1cc(Cc2ccccc2)nc(SC2CCCC2)n1` showed a CC50 of 147 µM.

Compound `Cc1cccc(Cc2nc(SC3CCCCC3)nc(O)c2C)c1` gave a CC50 above 304 µM.

Regarding `Cc1cccc(/C=C2/N=C(SC3CCCCC3)NC(=O)C2(C)C)c1`, the CC50 was above 292 µM.

On to `CCC(C)SC1=N/C(=C/c2ccccc2)C(C)(C)C(=O)N1` (stereo not given), for which the CC50 was determined as 16 µM.

The compound `Cc1cccc(/C=C2/N=C(SC(C)C)NC(=O)C2(C)C)c1` had a CC50 of 69 µM.

Take `Cc1c(O)nc(SCC(C)C)nc1Cc1ccccc1`: the CC50 was 130 µM.

Consider `CC1(C)C(=O)NC(=S)N/C1=C/c1ccccc1`, for which the CC50 is above 406 µM.

`CCC(C)Sc1nc(O)c(C)c(Cc2cccc(C)c2)n1` (stereo not given) displayed a CC50 of 100 µM.

In turn, `C=CCSc1nc(O)cc(Cc2cccc(C)c2)n1` came in with a CC50 of 188 µM.

`Cc1cccc(Cc2nc(SC3CCCC3)nc(O)c2C)c1` had a CC50 above 318 µM.

Compound `Cc1cccc(Cc2cc(O)nc(SCC(C)C)n2)c1` yielded a CC50 of 163 µM.

Take `Cc1c(O)nc(S)nc1Cc1ccccc1`: the midpoint of cytotoxicity, the CC50, lay at 431 µM. This CC50 lies about 2.6-fold higher than the previous one.

For `Cc1ccnc2c1NC(=O)c1cccnc1N2C1CC1` [NEVIRAPINE], the CC50 is above 376 µM.

In the case of `Cc1cn([C@H]2C[C@H](N=[N+]=[N-])[C@@H](CO)O2)c(=O)[nH]c1=O` [ZIDOVUDINE], the CC50 is above 20 µM.

Another test relates to MT4. Put plainly: Compound dose required to achieve 50% protection of MT-4 cells from HIV-1 induced cytopathogenicity. The test is classed as functional, cell-based. To be noted: Homo sapiens. Put shortly: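 HIV-1 IIIB (100 CCID50/well) added to MT-4 cells (1 × 10^4/well) with or without serial compound concentrations; 4-day incubation at 37 °C. Viable cells counted by MTT; EC50 is the dose giving 50% protection from virus-induced cytopathogenicity. Means of three separate experiments.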
As for `Cc1cccc(Cc2cc(O)nc(S)n2)c1`, the EC50 is above 258 µM.
